pEC50: −log10 of the molar value. Activity calls are given as the source filed them. The rule behind the calls is not given here.
How the values were obtained:
[1] = tested on: U2OS; test: Antiproliferative activity against human U2OS cells expressing PAD4 assessed as cell viability at 20 uM after 72 hrs by XTT assay; assay type: functional
In short: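 U2OS cells were treated the next day at 20 μM final for 72 h, with DMSO and Triton X-100 as controls. Viability was read by XTT absorbance at 475 nm.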

[2] = target: Protein-arginine deiminase type-4 (Homo sapiens) (UniProt Q9UM07); test: Inhibition of PAD4 (unknown origin) using N-alpha-benzoyl-L-arginine ethyl ester as substrate assessed as citrulline production after 15 mins by COLDER assay
[3] = tested on: Liver; test: Metabolic stability in mouse liver microsomes; assay type: ADME
[4] = tested on: U2OS; test: Antiproliferative activity against human U2OS cells expressing PAD4 assessed as cell viability after 72 hrs by XTT assay; assay type: functional, cell-based
In short: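 U2OS human osteosarcoma cells were plated and treated the next day with an eight-point concentration series for 72 h. Viability was read by XTT at 475 nm. EC50 was fitted to a dose–response equation with range (uninhibited minus background) and slope factor.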

[5] = target: Protein-arginine deiminase type-4 (Mus musculus) (UniProt Q9Z183); test: Inhibition of PAD4 in C57BL/6 mouse bone marrow neutrophils assessed as inhibition of PMA-stimulated neutrophil extracellular trap formation at 2 to 200 uM preincubated for 30 mins followed by PMA stimulation measured after 3 to 4 hrs by […]
In short: (§1)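 C57BL/6 bone-marrow neutrophils were isolated on a Percoll gradient (69–78% interface, >95% Ly-6G+) and seeded at 1.5 × 10^5 on poly-L-lysine coverslips. They were pretreated for 30 min in Locke's solution, then given 100 nM PMA for 3–4 h, PFA-fixed, and stained with Hoechst and anti-myeloperoxidase. NETs (decondensed MPO+ nuclei) were counted blind over ≥5 fields as % of total cells.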

[6] = Cytotoxicity against human neutrophils assessed as cell viability after 4 hrs by XTT assay; assay type: cell-based; details: Neutrophil
In short: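 Freshly isolated human neutrophils in RPMI 1640 with 10% FBS were seeded at 40 000 cells/well on poly-L-lysine and allowed to adhere for 1 h. They were exposed to compound at 1–500 μM for 4 h, and viability was read by XTT.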

[7] = target: Protein-arginine deiminase type-4 (Mus musculus) (UniProt Q9Z183); test: Inhibition of PAD4 in C57BL/6 mouse bone marrow neutrophils assessed as inhibition of PMA-stimulated neutrophil extracellular trap formation at […] preincubated for 30 mins followed by PMA stimulation measured after 3 to 4 hrs by […]; in short: as §1
[8] = species on record: Homo sapiens; test: Selectivity ratio for PAD1 (unknown origin) over PAD3 (unknown origin)
[9] = target: T1, Protein-arginine deiminase type-1 (Homo sapiens) (UniProt Q9ULC6); test: Ratio of Kinact to Ki for PAD1 (unknown origin) using N-alpha-benzoyl-L-arginine ethyl ester as substrate assessed as citrulline production after 15 mins by COLDER assay
T1 sequence (whole entry): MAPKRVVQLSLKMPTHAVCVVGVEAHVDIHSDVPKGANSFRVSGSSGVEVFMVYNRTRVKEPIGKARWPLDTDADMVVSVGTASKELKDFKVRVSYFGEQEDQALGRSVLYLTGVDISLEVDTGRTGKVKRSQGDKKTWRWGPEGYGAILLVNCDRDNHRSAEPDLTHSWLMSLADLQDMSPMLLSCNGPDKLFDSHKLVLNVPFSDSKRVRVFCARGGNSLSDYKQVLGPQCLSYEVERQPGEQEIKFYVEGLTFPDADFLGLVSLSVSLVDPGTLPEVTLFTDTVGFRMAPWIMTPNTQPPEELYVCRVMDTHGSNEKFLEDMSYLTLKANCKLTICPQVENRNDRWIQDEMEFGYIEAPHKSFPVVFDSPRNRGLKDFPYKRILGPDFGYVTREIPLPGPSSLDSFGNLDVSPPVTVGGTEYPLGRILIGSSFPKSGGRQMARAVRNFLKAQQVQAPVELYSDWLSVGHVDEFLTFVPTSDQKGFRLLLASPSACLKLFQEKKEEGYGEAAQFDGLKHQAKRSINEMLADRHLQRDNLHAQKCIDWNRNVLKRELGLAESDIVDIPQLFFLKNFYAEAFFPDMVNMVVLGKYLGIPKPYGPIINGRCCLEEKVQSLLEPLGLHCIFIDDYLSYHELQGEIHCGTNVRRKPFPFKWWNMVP

[10] = target: Protein-arginine deiminase type-4 (Homo sapiens) (UniProt Q9UM07); test: Ratio of Kinact to Ki for PAD4 (unknown origin) using N-alpha-benzoyl-L-arginine ethyl ester as substrate assessed as citrulline production after 15 mins by COLDER assay
[11] = species on record: Homo sapiens; test: Selectivity ratio for PAD1 (unknown origin) over PAD2 (unknown origin)
[12] = target: Protein-arginine deiminase type-2 (Homo sapiens) (UniProt Q9Y2J8); test: Inhibition of PAD2 (unknown origin) using N-alpha-benzoyl-L-arginine ethyl ester as substrate assessed as citrulline production after 15 mins by COLDER assay
[13] = target: T1, Protein-arginine deiminase type-1 (Homo sapiens); test: Inhibition of PAD1 (unknown origin) using N-alpha-benzoyl-L-arginine ethyl ester as substrate assessed as citrulline production after 15 mins by COLDER assay

Sequence of Protein-arginine deiminase type-4 (Homo sapiens) (Q9UM07 whole entry): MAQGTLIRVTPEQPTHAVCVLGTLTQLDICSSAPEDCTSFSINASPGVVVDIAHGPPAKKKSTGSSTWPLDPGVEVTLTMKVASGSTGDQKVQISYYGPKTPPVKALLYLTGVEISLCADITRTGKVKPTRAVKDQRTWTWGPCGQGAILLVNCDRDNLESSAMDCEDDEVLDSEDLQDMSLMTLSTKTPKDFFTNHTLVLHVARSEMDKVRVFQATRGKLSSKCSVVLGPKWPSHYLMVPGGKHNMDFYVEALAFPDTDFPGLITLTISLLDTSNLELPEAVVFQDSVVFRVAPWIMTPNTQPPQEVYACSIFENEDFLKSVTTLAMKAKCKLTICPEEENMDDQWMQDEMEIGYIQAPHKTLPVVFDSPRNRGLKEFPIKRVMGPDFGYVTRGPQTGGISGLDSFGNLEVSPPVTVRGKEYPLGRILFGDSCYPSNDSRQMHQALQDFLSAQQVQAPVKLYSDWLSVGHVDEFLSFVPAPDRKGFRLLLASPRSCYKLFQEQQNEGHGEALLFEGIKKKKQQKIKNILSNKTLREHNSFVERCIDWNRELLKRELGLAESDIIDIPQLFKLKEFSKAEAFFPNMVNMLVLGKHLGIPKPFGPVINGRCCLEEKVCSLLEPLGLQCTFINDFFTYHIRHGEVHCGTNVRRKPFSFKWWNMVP
Sequence of Protein-arginine deiminase type-4 (Mus musculus) (Q9Z183 whole entry): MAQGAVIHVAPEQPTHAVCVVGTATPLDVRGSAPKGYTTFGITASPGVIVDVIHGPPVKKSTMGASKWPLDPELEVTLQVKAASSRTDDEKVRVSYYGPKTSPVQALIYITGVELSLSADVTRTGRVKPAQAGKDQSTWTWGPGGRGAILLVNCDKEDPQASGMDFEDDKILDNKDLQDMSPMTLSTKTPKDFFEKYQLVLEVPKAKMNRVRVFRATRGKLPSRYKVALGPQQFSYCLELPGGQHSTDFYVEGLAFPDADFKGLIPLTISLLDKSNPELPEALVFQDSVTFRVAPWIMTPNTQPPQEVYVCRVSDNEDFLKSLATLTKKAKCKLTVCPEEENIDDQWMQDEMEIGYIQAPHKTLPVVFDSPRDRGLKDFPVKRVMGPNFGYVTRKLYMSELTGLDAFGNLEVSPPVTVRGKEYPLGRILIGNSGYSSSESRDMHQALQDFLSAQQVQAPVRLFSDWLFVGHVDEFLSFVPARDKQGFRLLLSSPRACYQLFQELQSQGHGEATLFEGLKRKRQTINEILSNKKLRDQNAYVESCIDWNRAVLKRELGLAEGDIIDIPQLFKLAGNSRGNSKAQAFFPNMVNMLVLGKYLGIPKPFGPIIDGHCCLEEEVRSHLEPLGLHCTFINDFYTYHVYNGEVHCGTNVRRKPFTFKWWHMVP
Sequence of Protein-arginine deiminase type-2 (Homo sapiens) (Q9Y2J8 whole entry): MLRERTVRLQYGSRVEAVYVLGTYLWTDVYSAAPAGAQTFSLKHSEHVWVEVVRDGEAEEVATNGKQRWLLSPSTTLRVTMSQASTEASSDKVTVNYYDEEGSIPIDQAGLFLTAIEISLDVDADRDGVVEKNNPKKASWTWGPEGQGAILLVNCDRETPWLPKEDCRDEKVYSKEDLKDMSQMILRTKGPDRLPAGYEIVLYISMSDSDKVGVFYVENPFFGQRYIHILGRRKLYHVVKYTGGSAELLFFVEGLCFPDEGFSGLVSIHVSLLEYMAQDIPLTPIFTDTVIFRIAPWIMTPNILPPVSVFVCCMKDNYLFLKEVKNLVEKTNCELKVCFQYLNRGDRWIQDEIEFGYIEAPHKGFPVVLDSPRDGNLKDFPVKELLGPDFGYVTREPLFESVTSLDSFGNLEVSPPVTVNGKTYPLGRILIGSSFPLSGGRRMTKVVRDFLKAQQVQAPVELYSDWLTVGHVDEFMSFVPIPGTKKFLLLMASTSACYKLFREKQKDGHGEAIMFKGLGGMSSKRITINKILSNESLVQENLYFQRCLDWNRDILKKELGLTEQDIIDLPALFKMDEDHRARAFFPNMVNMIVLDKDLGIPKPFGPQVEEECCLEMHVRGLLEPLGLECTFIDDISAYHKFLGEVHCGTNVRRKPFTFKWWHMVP

N=C(CCl)NCCC[C@H](NC(=O)c1ccc(-c2ccccc2)cc1)c1nn[nH]n1
Activity [1]: inactive

CC(C)(C)n1nnc([C@H](CCCNC(=N)CCl)NC(=O)c2ccccc2)n1
Activity [1]: inactive

CC(C)(C)n1nnc([C@H](CCCNC(=N)CF)NC(=O)c2ccc(-c3ccccc3)cc2)n1
inhibition [2]: inactive | Stability [3]: Stable | viability at 20 µM ([1]; read-out: Activity): > 50% | pEC50 [4]: 4.35

N=C(CCl)NCCC[C@H](NC(=O)c1ccccc1)C(N)=O
inhibition [5]: Active

CC(C)(C)n1nnc([C@H](CCCNC(=N)CCl)NC(=O)c2ccccc2C(=O)O)n1
pEC50 [6]: 3.01 | Stability [3]: Stable | Activity [1]: inactive | inhibition [7]: Active

N=C(CCl)NCCC[C@H](NC(=O)c1ccccc1C(=O)O)c1nn[nH]n1
Selectivity ratio [8]: 15 | Ratio [9]: 82000 M⁻¹ min⁻¹ | Ratio [10]: 159000 M⁻¹ min⁻¹ | Selectivity ratio [11]: 15 | Activity [1]: inactive

N=C(CF)NCCC[C@H](NC(=O)c1ccccc1)c1nn[nH]n1
inhibition [2]: inactive | Activity [1]: inactive

N=C(CCl)NCCC[C@H](NC(=O)c1ccccc1)c1nn[nH]n1
Activity [1]: inactive

CC(C)(C)n1nnc([C@H](CCCNC(=N)CF)NC(=O)c2ccccc2C(=O)O)n1
inhibition [2]: inactive | Stability [3]: Stable | Activity [1]: inactive | inhibition [12]: Active

CC(C)(C)n1nnc([C@H](CCCNC(=N)CCl)NC(=O)c2ccc(-c3ccccc3)cc2)n1
inhibition [2]: inactive | pEC50 [6]: 4.51 | pEC50 [4]: 5.00

N=C(CF)NCCC[C@H](NC(=O)c1ccccc1)C(N)=O
inhibition [2]: inactive

N=C(CF)NCCC[C@H](NC(=O)c1ccc(-c2ccccc2)cc1)c1nn[nH]n1
inhibition [2]: inactive | Activity [1]: inactive

CC(C)(C)n1nnc([C@H](CCCNC(=N)CF)NC(=O)c2ccccc2)n1
inhibition [2]: inactive | Activity [1]: inactive

N=C(CF)NCCC[C@H](NC(=O)c1ccccc1C(=O)O)c1nn[nH]n1
inhibition [2]: inactive | Selectivity ratio [8]: 20 | Selectivity ratio [11]: 20 | Stability [3]: Stable | inhibition [13]: Active | Activity [1]: inactive

From ChEMBL document CHEMBL3407386, “Design, synthesis, and biological evaluation of tetrazole analogs of Cl-amidine as protein arginine deiminase inhibitors” (J Med Chem, 2015)
